Reference: ChEMBL document CHEMBL2034925, “Isoprenylated flavonoid and adipogenesis-promoting constituents of Dodonaea viscosa” (2012)
The source made the active and inactive calls. No cut-off for these calls is given here.

Key:
[1] = test system: 3T3-L1; test: Adipogenic activity in mouse 3T3L1 cells assessed as increase in triglyceride level at 3 uM after 8 days relative to control; type: functional
In short: (§1)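 3T3L1 fibroblasts grown in DMEM/10% newborn calf serum, 37 °C, 5% CO2. Two days post-confluence, differentiation induced with 2 μg/mL insulin, 1 μM dexamethasone, 125 μM IBMX in DMEM/10% FBS. Medium was then changed every two days to 10% FBS/DMEM plus 2 μg/mL insulin. Compounds added at induction and kept 8 days. Cells lysed by three freeze/thaw cycles; triglyceride measured by enzymatic kit.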

[2] = test system: 3T3-L1; test: Adipogenic activity in mouse 3T3L1 cells assessed as increase in triglyceride level at 10 uM after 8 days relative to control; type: functional; in short: as §1
[3] = test system: 3T3-L1; test: Adipogenic activity in mouse 3T3L1 cells assessed as intracellular lipid droplet accumulation at 10 to 30 uM after 8 days by oil red O staining; type: functional, cell-based
In short: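 3T3L1 fibroblasts, differentiation induced 2 days post-confluence with insulin (2 μg/mL), dexamethasone (1 μM), IBMX (125 μM) in 10% FBS/DMEM, then insulin-supplemented 10% FBS/DMEM changed every 2 days. Compounds present from induction. After 8 days of differentiation, cells stained with Oil Red O and photographed.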

[4] = test system: 3T3-L1; test: Adipogenic activity in mouse 3T3L1 cells assessed as upregulation of GLUT4 gene expression at 3 to 30 uM by RT-PCR analysis; type: functional, cell-based
In short: (§2)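 In differentiating 3T3L1 cells (insulin/dexamethasone/IBMX induction, compounds added at induction), total RNA extracted with TRIzol, reverse-transcribed, then quantitative PCR run with mouse primers for GLUT4 or aP2, with β-actin as reference gene.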

[5] = test system: 3T3-L1; test: Adipogenic activity in mouse 3T3L1 cells assessed as upregulation of ap2 gene expression at 3 to 30 uM by RT-PCR analysis; type: functional, cell-based; in short: as §2
[6] = test system: 3T3-L1; test: Adipogenic activity in mouse 3T3L1 cells assessed as upregulation of GLUT4 protein expression at 3 to 10 uM by […] analysis; type: functional, cell-based
In short: (§3)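 Differentiating 3T3L1 cells (insulin/dexamethasone/IBMX induction, compounds added at induction) harvested in RIPA buffer with protease inhibitors. Proteins resolved by SDS-PAGE and blotted onto PVDF. Blots probed with primary antibodies to GLUT4 or aP2 and β-actin, then HRP-conjugated secondary antibodies.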

[7] = test system: 3T3-L1; test: Adipogenic activity in mouse 3T3L1 cells assessed as upregulation of ap2 protein expression at 3 to 10 uM by […] analysis; type: functional, cell-based; in short: as §3
[8] = test system: 3T3-L1; test: Adipogenic activity in mouse 3T3L1 cells assessed as increase in triglyceride level after 8 days relative to control; type: functional, cell-based; in short: as §1
[9] = test system: 3T3-L1; test: Adipogenic activity in mouse 3T3L1 cells assessed as increase in triglyceride level at 30 uM after 8 days relative to control; type: functional; in short: as §1
[10] = test system: 3T3-L1; test: Adipogenic activity in mouse 3T3L1 cells assessed as upregulation of GLUT4 protein expression at 3 to 30 uM by […] analysis; type: functional, cell-based; in short: as §3
[11] = test system: 3T3-L1; test: Adipogenic activity in mouse 3T3L1 cells assessed as upregulation of ap2 protein expression at 3 to 30 uM by […] analysis; type: functional, cell-based
[12] = test system: 3T3-L1; test: Adipogenic activity in mouse 3T3L1 cells assessed as increase in triglyceride level at 1 uM after 8 days relative to control; type: functional; in short: as §1

COc1c(-c2cc(CC=C(C)C)c(O)c(CC=C(C)C)c2)oc2cc(O)cc(O)c2c1=O
Activity [1]: 169.9%

COc1c(O)cc2oc(-c3cc(CC=C(C)C)c(O)c(CC=C(C)C)c3)c(OC)c(=O)c2c1O
Activity [1]: 256.2%

COc1c(O)cc2oc(-c3cc(CC=C(C)C)c(O)c(CCC(C)CO)c3)c(OC)c(=O)c2c1O (stereo not drawn)
Activity [1]: 233%
Activity [2]: 289.8%
Activity [3]: Active
Activity [4]: Active
Activity [5]: Active
Activity [6]: Active
Activity [7]: Active

COc1c(-c2ccc(O)cc2)oc2cc(O)cc(O)c2c1=O
Activity [8]: inactive

COc1c(O)cc2oc(-c3ccc(O)cc3)c(OC)c(=O)c2c1O
Activity [8]: inactive

COc1cc(O)c2c(c1)O[C@H](c1cc(O)cc(O)c1)CC2=O [BLUMEATIN]
Activity [1]: 121.2%
Activity [2]: 161.3%
Activity [9]: 219.2%
Activity [3]: Active
Activity [4]: Active
Activity [5]: Active
Activity [10]: Active
Activity [11]: Active

C=C(C)C(O)Cc1cc(-c2oc3cc(O)c(OC)c(O)c3c(=O)c2OC)cc(CCC(C)CO)c1O (stereo not drawn) [DODOVISCIN A]
Activity [1]: 138.5%
Activity [2]: 248.3%
Activity [3]: Active
Activity [4]: Active
Activity [5]: Active
Activity [6]: Active
Activity [7]: Active

C=C(C)C(O)Cc1cc(-c2oc3cc(O)c(OC)c(O)c3c(=O)c2OC)cc(CC=C(C)C)c1O (stereo not drawn) [DODOVISCIN B]
Activity [1]: 328.1%

COc1c(O)cc2oc(-c3cc(CC=C(C)C)c(O)c(C[C@H](O)C(C)(C)O)c3)c(OC)c(=O)c2c1O [DODOVISCIN D]
Activity [1]: 103.2%
Activity [2]: 117.8%
Activity [9]: 198.2%

COc1c(-c2cc(CC=C(C)C)c(O)c(C/C=C(\C)CO)c2)oc2cc(O)cc(O)c2c1=O [DODOVISCIN E]
Activity [1]: 280.2%

COc1c(O)cc2oc(-c3cc(CC=C(C)C)c(O)c(C/C=C(\C)CO)c3)c(OC)c(=O)c2c1O [DODOVISCIN G]
Activity [1]: 355.7%

COc1c(-c2cc(CC=C(C)C)c(O)c(CCC(C)CO)c2)oc2cc(O)cc(O)c2c1=O (stereo not drawn) [DODOVISCIN H]
Activity [1]: 263.1%

COc1c(-c2ccc(O)c(CCC(C)CO)c2)oc2cc(O)cc(O)c2c1=O (stereo not drawn) [DODOVISCIN I]
Activity [1]: 189.6%

CN(CCOc1ccc(CC2SC(=O)NC2=O)cc1)c1ccccn1 (stereo not drawn) [ROSIGLITAZONE]
Activity [12]: 335.6%

COc1cc(O)c2c(c1)O[C@H](c1ccc(O)cc1)CC2=O [SAKURANETIN]
Activity [1]: 278.8%
Activity [2]: 419.9%
Activity [9]: 459.4%
